Measured values: ChEMBL document CHEMBL1123779, “Modifications of primaquine as antimalarials. 4. 5-Alkoxy derivatives of primaquine” (J Med Chem, 1987)

Tests used:
[1] = test system: Plasmodium berghei; experiment: Blood schizonticidal activity in trophozoite-induced Plasmodium berghei infected mice (Mus musculus) at 40 mg/kg; numbers cured; format: functional
Summary of the method: (§1)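 Run at the Rane Laboratory with blood-induced P. berghei infections in mice, five animals per group. A cure is a mouse surviving to 60 days postinfection. Deaths before day 6 are recorded separately as toxic deaths. Activity is scored from the increase in mean survival time over untreated controls, and counts as active when treated MST is more than twice control MST.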

[2] = test system: Mus musculus; experiment: Suppressive blood schizonticidal antimalarial activity evaluated in the trophozoite-induced Plasmodium berghei infection in mice (Mus musculus) at a dose 80 mg/kg given as no. of cures; format: functional; summary of the method: as §1
[3] = test system: Mus musculus; experiment: Suppressive blood schizonticidal antimalarial activity evaluated in the trophozoite-induced Plasmodium berghei infection in mice (Mus musculus) at a dose 640 mg/kg given as no. of cures; format: functional; summary of the method: as §1
[4] = test system: Mus musculus; experiment: Suppressive blood schizonticidal antimalarial activity evaluated in the trophozoite-induced Plasmodium berghei infection in mice (Mus musculus) at a dose 320 mg/kg given as number of cures; format: functional; summary of the method: as §1
[5] = test system: Mus musculus; experiment: Suppressive blood schizonticidal antimalarial activity evaluated in the trophozoite-induced Plasmodium berghei infection in mice (Mus musculus) at a dose 20 mg/kg given as no. of cures; format: functional; summary of the method: as §1
[6] = test system: Mus musculus; experiment: Suppressive blood schizonticidal antimalarial activity evaluated in the trophozoite-induced Plasmodium berghei infection in mice (Mus musculus) at a dose 10 mg/kg; format: functional
Summary of the method: (§2)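 Run at the Rane Laboratory in mice infected with blood-induced P. berghei, five animals per group. Activity is the increase in mean survival time over untreated infected controls. A compound counts as active when treated-group MST is more than twice the control MST. Cures are mice surviving at 60 days postinfection.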

[7] = test system: Plasmodium cynomolgi; experiment: Cures in Plasmodium cynomolgi infected Rhesus monkeys (Macaca mulatta) on 1 mg/kg/day after 7 days; cured 0 of 1; format: functional
[8] = test system: Plasmodium cynomolgi; experiment: Cures in Plasmodium cynomolgi infected Rhesus monkeys (Macaca mulatta) on 3.16 mg/kg/day after 7 days; cured 0 of 1; format: functional
[9] = test system: Plasmodium cynomolgi; experiment: Cures in Plasmodium cynomolgi infected Rhesus monkeys (Macaca mulatta) on 10.0 mg/kg/day after 7 days; cured 1 of 1; format: functional
[10] = test system: Mus musculus; experiment: Suppressive blood schizonticidal antimalarial activity evaluated in the trophozoite-induced Plasmodium berghei infection in mice (Mus musculus) at a dose 160 mg/kg given as no. of cures; format: functional; summary of the method: as §1
[11] = test system: Mus musculus; experiment: Suppressive blood schizonticidal antimalarial activity evaluated in the trophozoite-induced Plasmodium berghei infection in mice (Mus musculus) at a dose 160 mg/kg given as no. of toxic deaths; format: functional
Summary of the method: (§3)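 Rane Laboratory mouse test with blood-induced P. berghei infection, five mice per group. Toxic deaths are deaths occurring before the 6th day postinfection.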

[12] = test system: Mus musculus; experiment: (§4) Suppressive blood schizonticidal antimalarial activity evaluated in the trophozoite-induced Plasmodium berghei infection in mice (Mus musculus) at a dose 40 mg/kg; format: functional; parameters: unit not given beside the values; summary of the method: as §2
[13] = test system: Plasmodium cynomolgi; experiment: Cures in Plasmodium cynomolgi infected Rhesus monkeys (Macaca mulatta) on 0.5 mg/kg/day; format: functional
[14] = test system: Plasmodium berghei; experiment: Suppressive blood schizonticidal antimalarial activity evaluated in the trophozoite-induced Plasmodium berghei infection in mice (Mus musculus) at a dose 640 mg/kg given as number of toxic deaths; format: toxicity, organism-based; parameters: dose 640 mg/kg; conditions: in vivo; summary of the method: as §3
[15] = test system: Mus musculus; experiment: Suppressive blood schizonticidal antimalarial activity evaluated in the trophozoite-induced Plasmodium berghei infection in mice (Mus musculus) at a dose 320 mg/kg given as no. of toxic deaths; format: functional; summary of the method: as §3
[16] = test system: Plasmodium berghei; experiment: Blood schizonticidal antimalarial activity in the trophozoite-induced Plasmodium berghei infection in mice (Mus musculus) at 20 mg/kg; format: functional; parameters: unit not given beside the values; summary of the method: as §2
[17] = test system: Mus musculus; experiment: Suppressive blood schizonticidal antimalarial activity evaluated in the trophozoite-induced Plasmodium berghei infection in mice (Mus musculus) at a dose 80 mg/kg; format: functional; parameters: unit not given beside the values; summary of the method: as §2
[18] = test system: Plasmodium cynomolgi; experiment: Cures in Plasmodium cynomolgi infected Rhesus monkeys (Macaca mulatta) on 0.25 mg/kg/day dose; format: functional
[19] = test system: Plasmodium cynomolgi; experiment: Cures in Plasmodium cynomolgi infected Rhesus monkeys (Macaca mulatta) on 0.125 mg/kg/day dose; format: functional
[20] = test system: Plasmodium cynomolgi; experiment: Cures in Plasmodium cynomolgi infected Rhesus monkeys (Macaca mulatta) on 1 mg/kg/day after 7 days; cured 2 of 2; format: functional
[21] = test system: Mus musculus; experiment: Suppressive blood schizonticidal antimalarial activity evaluated in the trophozoite-induced Plasmodium berghei infection in mice (Mus musculus) at a dose 2.5 mg/kg given as number of cures; format: functional; summary of the method: as §1
[22] = test system: Mus musculus; experiment: Suppressive blood schizonticidal antimalarial activity evaluated in the trophozoite-induced Plasmodium berghei infection in mice (Mus musculus) at a dose 5 mg/kg given as no. of cures; format: functional; summary of the method: as §1
[23] = test system: Mus musculus; experiment: Suppressive blood schizonticidal antimalarial activity evaluated in the trophozoite-induced Plasmodium berghei infection in mice (Mus musculus) at a dose 80 mg/kg given as no. of toxic deaths; format: functional; summary of the method: as §3
[24] = test system: Plasmodium cynomolgi; experiment: Cures in Plasmodium cynomolgi infected Rhesus monkeys (Macaca mulatta) on 0.1 mg/kg/day after 7 days; cured 3 of 4; format: functional
Summary of the method: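 Radical curative test run by the SEATO Medical Research Laboratory, Bangkok, in rhesus monkeys with sporozoite-induced P. cynomolgi infection. Cures are recorded as the number cured out of the number treated.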

[25] = test system: Mus musculus; experiment: Suppressive blood schizonticidal antimalarial activity evaluated in the trophozoite-induced Plasmodium berghei infection in mice (Mus musculus) at a dose 10 mg/kg given as no. of cures; format: functional; summary of the method: as §1
[26] = test system: Plasmodium cynomolgi; experiment: Radical curative antimalarial activity against Plasmodium cynomolgi in Rhesus monkeys (Macaca mulatta) at 1 mg/kg/day over 7 days; cured 4 of 4; format: functional
[27] = test system: Plasmodium cynomolgi; experiment: Cures in Plasmodium cynomolgi infected Rhesus monkeys (Macaca mulatta) on 0.316 mg/kg/day after 7 days; cures 2 of 2; format: functional
[28] = test system: Plasmodium cynomolgi; experiment: Cures in Plasmodium cynomolgi infected Rhesus monkeys (Macaca mulatta) on 10.0 mg/kg/day after 7 days; format: functional, organism-based
[29] = test system: Mus musculus; experiment: Suppressive blood schizonticidal antimalarial activity evaluated in the trophozoite-induced Plasmodium berghei infection in mice (Mus musculus) at a dose 2.5 mg/kg; format: functional; summary of the method: as §2
[30] = test system: Plasmodium cynomolgi; experiment: Cures in Plasmodium cynomolgi infected Rhesus monkeys (Macaca mulatta) on 0.1 mg/kg/day after 7 days (x7); cured 0 of 2; format: functional
[31] = test system: Plasmodium cynomolgi; experiment: Cures in Plasmodium cynomolgi infected Rhesus monkeys (Macaca mulatta) on 1 mg/kg/day after 7 days; cured 1 of 1; format: functional
[32] = test system: Mus musculus; experiment: Suppressive blood schizonticidal antimalarial activity evaluated in the trophozoite-induced Plasmodium berghei infection in mice (Mus musculus) at a dose 5 mg/kg; format: functional; parameters: unit not given beside the values; summary of the method: as §2
[33] = test system: Mus musculus; experiment: as §4; format: functional; summary of the method: as §1
[34] = test system: Plasmodium cynomolgi; experiment: Cures in Plasmodium cynomolgi infected Rhesus monkeys (Macaca mulatta) on 0.316 mg/kg/day after 7 days; cured 1 of 1; format: functional
[35] = test system: Plasmodium cynomolgi; experiment: Cures in Plasmodium cynomolgi infected Rhesus monkeys (Macaca mulatta) on 0.1 mg/kg/day after 7 days; cured 0 of 1; format: functional
[36] = test system: Mus musculus; experiment: Suppressive blood schizonticidal antimalarial activity evaluated in the trophozoite-induced Plasmodium berghei infection in mice (Mus musculus) at a dose 160 mg/kg; format: functional; summary of the method: as §2
[37] = test system: Plasmodium cynomolgi; experiment: Cures in Plasmodium cynomolgi infected Rhesus monkeys (Macaca mulatta) on 0.316 mg/kg/day after 7 days; cured 0 of 2; format: functional
[38] = test system: Plasmodium cynomolgi; experiment: Cures in Plasmodium cynomolgi infected Rhesus monkeys (Macaca mulatta) on 1 mg/kg/day after 7 days; cured 3 of 4; format: functional
[39] = test system: Plasmodium cynomolgi; experiment: Cures in Plasmodium cynomolgi infected Rhesus monkeys (Macaca mulatta) on 0.1 mg/kg/day after 7 days; cured 1 of 3; format: functional
[40] = test system: Plasmodium cynomolgi; experiment: Radical curative antimalarial activity against Plasmodium cynomolgi in Rhesus monkeys (Macaca mulatta) at 0.316 mg/kg/day over 7 days; cured 3 of 5; format: functional
[41] = test system: Mus musculus; experiment: Suppressive blood schizonticidal antimalarial activity evaluated in the trophozoite-induced Plasmodium berghei infection in mice (Mus musculus) at a dose 40 mg/kg given as number of toxic deaths; format: ADME, organism-based; parameters: dose 40 mg/kg; conditions: in vivo; summary of the method: as §3
[42] = test system: Mus musculus; experiment: Suppressive blood schizonticidal antimalarial activity evaluated in the trophozoite-induced Plasmodium berghei infection in mice (Mus musculus) at a dose 20 mg/kg given as number of toxic deaths; format: ADME, organism-based; parameters: dose 20 mg/kg; conditions: in vivo; summary of the method: as §3

## CCCCCCCCCCOc1c(OC)cc(NC(C)CCCN)c2nccc(C)c12 (stereo not drawn)
[1]
  Cures: 3
[2]
  Cures: 4
[3]
  Cures: 4
[4]
  Cures: 5
[5]
  Cures: 2
[6]
  Delta MST: 1.8
[7]
  Cures/no. of animals: 0
[8]
  Cures/no. of animals: 0
[9]
  Cures/no. of animals: 1
[10]
  Cures: 4

## COc1cc(NC(C)CCCN)c2nccc(C)c2c1OC (stereo not drawn)
[11]
  Toxic deaths: 1
[12]
  Delta MST: 7.1
[13]
  Cures: 1
[14]
  Toxic deaths: 5
[15]
  Toxic deaths: 4
[16]
  Delta MST: 5.7
[17]
  Delta MST: 8.9
[18]
  Cures: 3
[19]
  Cures: 11

## CCCCCOc1c(OC)cc(NC(C)CCCN)c2nccc(C)c12 (stereo not drawn)
[11]
  Toxic deaths: 4
[1]
  Cures: 1
[20]
  Cures/no. of animals: 2
[5]
  Cures: 4
[21]
  Cures: 2
[14]
  Toxic deaths: 5
[22]
  Cures: 5
[15]
  Toxic deaths: 5
[23]
  Toxic deaths: 2
[24]
  Cures/no. of animals: 3
[25]
  Cures: 5

## CCCCCCCOc1c(OC)cc(NC(C)CCCN)c2nccc(C)c12 (stereo not drawn)
[11]
  Toxic deaths: 1
[1]
  Cures: 4
[2]
  Cures: 2
[26]
  Cures/no. of animals: 4
[5]
  Cures: 5
[14]
  Toxic deaths: 5
[22]
  Cures: 3
[15]
  Toxic deaths: 5
[27]
  Cures/no. of animals: 2
[28]
  Cures/no. of animals: Toxic
[29]
  Delta MST: 7.9
[30]
  Cures/no. of animals: 0
[25]
  Cures: 3

## C=CCCOc1c(OC)cc(NC(C)CCCN)c2nccc(C)c12 (stereo not drawn)
[11]
  Toxic deaths: 5
[31]
  Cures/no. of animals: 1
[32]
  Delta MST: 8.1
[33]
  Cures: 1
[14]
  Toxic deaths: 5
[6]
  Delta MST: 7.5
[15]
  Toxic deaths: 5
[16]
  Delta MST: 8.8
[29]
  Delta MST: 7.5
[34]
  Cures/no. of animals: 1
[35]
  Cures/no. of animals: 0
[17]
  Delta MST: 0

## CCCCCCOc1c(OC)cc(NC(C)CCCN)c2ncc(C)cc12 (stereo not drawn)
[1]
  Cures: 2
[36]
  Delta MST: 7.6
[2]
  Cures: 1
[14]
  Toxic deaths: 4
[6]
  Delta MST: 0.2
[15]
  Toxic deaths: 3
[16]
  Delta MST: 8.2
[37]
  Cures/no. of animals: 0
[30]
  Cures/no. of animals: 0
[38]
  Cures/no. of animals: 3

## COc1cc(NC(C)CCCN)c2nccc(C)c2c1OCCCCCCOCc1ccccc1 (stereo not drawn)
[39]
  Cures/no. of animals: 1
[40]
  Cures/no. of animals: 3
[20]
  Cures/no. of animals: 2
[41]
  Toxic deaths: 5
[21]
  Cures: 1
[22]
  Cures: 2
[42]
  Toxic deaths: 2
[25]
  Cures: 4
